Assay results published in ChEMBL document CHEMBL1127026, “Novel antagonists of 5-HT3 receptors. Synthesis and biological evaluation of piperazinylquinoxaline derivatives” (J Med Chem, 1993).

How the values were obtained:
[1] = system: 5-HT3 receptor (Cavia porcellus); assay: Tested for the antagonistic activity against 5-hydroxytryptamine 3 receptor from guinea pig ileum; parameters: concentration or dose not given beside the values; details: concentration not given here
[2] = target: Serotonin 2 (5-HT2) receptor (Rattus norvegicus) (UniProt P30994+P08909+P14842); assay: Tested for antagonistic activity against 5-hydroxytryptamine 2 receptor from rat thoracic aorta; type: functional, tissue-based; parameters: concentration or dose not given beside the values; details: concentration not given here
Chain of Serotonin 2 (5-HT2) receptor (Rattus norvegicus) (P08909 whole entry, looked up): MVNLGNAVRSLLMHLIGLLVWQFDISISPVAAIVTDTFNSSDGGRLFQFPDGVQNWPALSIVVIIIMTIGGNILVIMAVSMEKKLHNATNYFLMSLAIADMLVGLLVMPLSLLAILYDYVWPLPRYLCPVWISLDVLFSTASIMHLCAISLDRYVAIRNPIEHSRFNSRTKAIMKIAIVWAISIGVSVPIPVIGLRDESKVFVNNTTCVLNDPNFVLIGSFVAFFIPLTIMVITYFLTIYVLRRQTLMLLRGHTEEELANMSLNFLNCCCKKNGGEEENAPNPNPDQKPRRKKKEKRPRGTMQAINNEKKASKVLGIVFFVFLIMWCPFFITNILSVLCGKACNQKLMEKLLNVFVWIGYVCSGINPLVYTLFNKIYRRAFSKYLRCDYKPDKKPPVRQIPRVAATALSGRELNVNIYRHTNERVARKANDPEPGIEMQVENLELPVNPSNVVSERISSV
Chain of Serotonin 2 (5-HT2) receptor (Rattus norvegicus) (P14842 whole entry, looked up): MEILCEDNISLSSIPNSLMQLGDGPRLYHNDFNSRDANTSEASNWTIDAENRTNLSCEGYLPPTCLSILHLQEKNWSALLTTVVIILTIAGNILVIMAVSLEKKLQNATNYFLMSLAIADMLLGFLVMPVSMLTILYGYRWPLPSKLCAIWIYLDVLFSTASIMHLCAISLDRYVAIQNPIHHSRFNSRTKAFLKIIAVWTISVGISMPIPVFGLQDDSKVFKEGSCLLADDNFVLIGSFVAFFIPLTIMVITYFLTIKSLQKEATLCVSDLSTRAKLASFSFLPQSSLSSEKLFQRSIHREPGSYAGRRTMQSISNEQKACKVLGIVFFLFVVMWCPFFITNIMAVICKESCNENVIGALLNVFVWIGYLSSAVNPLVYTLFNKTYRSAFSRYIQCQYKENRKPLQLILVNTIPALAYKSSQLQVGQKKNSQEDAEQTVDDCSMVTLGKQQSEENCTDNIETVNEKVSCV
Chain of Serotonin 2 (5-HT2) receptor (Rattus norvegicus) (P30994 whole entry, looked up): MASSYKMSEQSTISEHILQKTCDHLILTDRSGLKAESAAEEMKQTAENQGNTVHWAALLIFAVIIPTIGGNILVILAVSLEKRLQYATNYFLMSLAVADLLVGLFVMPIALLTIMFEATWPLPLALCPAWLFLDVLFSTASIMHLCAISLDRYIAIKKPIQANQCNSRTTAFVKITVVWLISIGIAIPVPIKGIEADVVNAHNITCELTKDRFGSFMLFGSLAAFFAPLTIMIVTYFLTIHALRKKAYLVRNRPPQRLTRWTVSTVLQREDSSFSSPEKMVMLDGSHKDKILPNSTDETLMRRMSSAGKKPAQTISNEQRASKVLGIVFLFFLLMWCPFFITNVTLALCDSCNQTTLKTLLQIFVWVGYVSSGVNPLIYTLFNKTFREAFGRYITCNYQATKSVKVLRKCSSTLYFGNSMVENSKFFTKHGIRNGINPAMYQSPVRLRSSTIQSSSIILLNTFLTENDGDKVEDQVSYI
How it was run: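 Thoracic aorta rings (2-3 mm) from male Wistar rats (200-250 g), resting tension 1.5 g, equilibrated 60-90 min. Contracted with 5-HT 3×10^-6 M, taken as 100%. Compounds at 10^-5 M were incubated for 30 min before 5-HT was re-added. Inhibition given as % of the prior response. Means ± SE of 4-6 experiments.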

[3] = target: T1, Serotonin 3 (5-HT3) receptor (Rattus norvegicus, UniProt P35563+Q9JJ16); assay: Displacement of binding of [3H]-BRL 43694 to 5-hydroxytryptamine 3 receptor in rat cerebral cortex; type: tissue-based
T1 sequence (P35563 whole entry): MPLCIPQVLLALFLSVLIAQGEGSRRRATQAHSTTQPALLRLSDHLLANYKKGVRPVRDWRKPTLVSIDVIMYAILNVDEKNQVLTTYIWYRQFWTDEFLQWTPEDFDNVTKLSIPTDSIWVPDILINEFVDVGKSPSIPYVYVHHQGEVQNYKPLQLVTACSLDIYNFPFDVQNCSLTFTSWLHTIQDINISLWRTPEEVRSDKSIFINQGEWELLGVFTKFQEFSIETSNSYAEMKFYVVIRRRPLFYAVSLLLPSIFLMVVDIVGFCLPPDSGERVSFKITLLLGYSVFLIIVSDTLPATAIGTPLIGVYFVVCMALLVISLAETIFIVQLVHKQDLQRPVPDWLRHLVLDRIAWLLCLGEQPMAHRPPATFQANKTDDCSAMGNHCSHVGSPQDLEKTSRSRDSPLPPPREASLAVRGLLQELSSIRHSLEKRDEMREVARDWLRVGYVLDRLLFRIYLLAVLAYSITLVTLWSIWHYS
T1 sequence (Q9JJ16 whole entry): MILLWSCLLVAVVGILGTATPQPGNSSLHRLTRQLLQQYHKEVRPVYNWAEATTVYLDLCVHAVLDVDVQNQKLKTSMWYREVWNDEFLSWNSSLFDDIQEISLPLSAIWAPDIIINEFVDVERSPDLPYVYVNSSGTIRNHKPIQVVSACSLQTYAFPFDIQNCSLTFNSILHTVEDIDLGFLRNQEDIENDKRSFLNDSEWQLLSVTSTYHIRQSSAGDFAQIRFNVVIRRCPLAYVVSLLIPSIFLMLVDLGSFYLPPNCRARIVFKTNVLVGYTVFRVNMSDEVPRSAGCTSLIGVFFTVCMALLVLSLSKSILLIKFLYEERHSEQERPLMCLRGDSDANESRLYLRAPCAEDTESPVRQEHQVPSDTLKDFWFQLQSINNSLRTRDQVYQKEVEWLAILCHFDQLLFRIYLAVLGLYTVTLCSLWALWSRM

[4] = target: Serotonin 1 (5-HT1) receptor (Rattus norvegicus, UniProt P28564+P30940+P19327+P28565); assay: Displacement of binding of [3H]-5-HT to 5-hydroxytryptamine 1 receptor in rat cerebral cortex; type: tissue-based
How it was run: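 Rat cortical membranes homogenized in 50 mM Tris-HCl, centrifuged, pre-incubated at 37 °C for 10 min, then resuspended with 0.1% ascorbic acid and 10 μM pargyline. Incubated with 0.3 nM [3H]-5-HT for 10 min at 37 °C. Nonspecific binding defined with 10 μM 5-HT. Filtered and counted by scintillation. Means of 3-6 experiments.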

Cavia porcellus = species: Cavia porcellus; assay: Antagonism to 2-methyl-5-HT induced contractions in guinea pig ileum; type: functional; details: read-out: pA2 (converted)
How it was run: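 Isometric recording at 0.5 g resting tension in physiological salt solution gassed with 95% O2/5% CO2 at 37 °C, after 30-min equilibration. Tissue incubated 30 min with a single antagonist concentration before agonist; pA2 calculated against 2-methyl-5-HT by Furchgott's single-concentration method, […]. Means of three to six experiments.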

Rattus norvegicus = assay: Tested in vivo for antagonistic activity to bradycardic effect of 5-HT in anesthetized rats; type: functional; details: read-out: ID50
How it was run: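 Male Sprague-Dawley rats (500-550 g), urethane 1 g/kg ip. Heart rate derived from carotid arterial pressure. Serotonin 4 μg/kg iv bolus every 15 min; compounds given iv via the jugular vein 2 min before serotonin. Percent inhibition of bradycardia recorded; ID50 by Litchfield-Wilcoxon.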

| Structure (SMILES) | inhibition [1] [%] | inhibition [2] [%] | Ki [3] [nM] | Ki [4] [nM] | Kb (Cavia porcellus) [nM] | ED50 (Rattus norvegicus) [mg/kg] |
| --- | --- | --- | --- | --- | --- | --- |
| CCCCN1CCN(c2nc3ccccc3nc2C#N)CC1 | 12.5 |  |  |  |  |  |
| CN1CCN(c2nc3ccccc3nc2C#N)CC1 | 48.4 |  |  |  |  |  |
| N#Cc1nc2ccccc2nc1N1CCN(c2ccc([N+](=O)[O-])cc2)CC1 | 18 |  |  |  |  |  |
| N#Cc1nc2ccccc2nc1N1CCN(Cc2ccccc2)CC1 | 12.4 | 20.5 |  |  |  |  |
| COc1cccc(N2CCN(c3nc4ccccc4nc3C#N)CC2)c1 | 3.5 | 4.6 |  |  |  |  |
| CCCN1CCN(c2nc3ccccc3nc2C#N)CC1 | 63.3 | 12.5 | 40 | > 1000 | 1000 | 0.38 |
| CCN1CCN(c2nc3ccc(N)cc3nc2C#N)CC1 | 43.5 |  |  |  |  |  |
| N#Cc1nc2ccccc2nc1N1CCN(c2ccc(F)cc2)CC1 | 21.4 |  |  |  |  |  |
| CC(=O)c1ccc(N2CCN(c3nc4ccccc4nc3C#N)CC2)cc1 | 7.4 |  |  |  |  |  |
| N#Cc1nc2ccccc2nc1N1CCNCC1 | 63.7 | 9.1 | 90 | 345 | 1580 | 0.027 |
| CCN1CCN(c2nc3ccc([N+](=O)[O-])cc3nc2C#N)CC1 | 21.3 |  |  |  |  |  |
| N#Cc1nc2ccccc2nc1N1CCN(CCc2ccccc2)CC1 | 29.2 | 25 |  |  |  |  |
| N#Cc1nc2ccccc2nc1N1CCN(c2ccccc2)CC1 | 21.9 | 8.4 |  |  |  |  |
| Cc1nccn1CC1CCc2c(c3ccccc3n2C)C1=O (centres undefined) [ONDANSETRON] |  | 0.6 |  |  | 126 | 0.0004 |
| CN1[C@@H]2CC[C@H]1C[C@@H](OC(=O)c1c[nH]c3ccccc13)C2.Cl |  | 2.4 | 3.8 | > 1000 | 3.98 | 0.002 |
| CCN1CCN(c2nc3ccccc3nc2C#N)CC1 | 80.5 | 9.1 | 100 | > 1000 | 63.1 | 0.015 |
| N#Cc1nc2ccccc2nc1N1CCN(Cc2ccc3c(c2)OCO3)CC1 | 28.4 |  |  |  |  |  |
| Cc1ccc(N2CCN(c3nc4ccccc4nc3C#N)CC2)cc1 | 15.8 | 4.6 |  |  |  |  |
| CCOC(=O)CN1CCN(c2nc3ccccc3nc2C#N)CC1 | 14.4 | 5.1 |  |  |  |  |
| CCCCCN1CCN(c2nc3ccccc3nc2C#N)CC1 | 18 | 3.9 |  |  |  |  |
| N#Cc1nc2cc([N+](=O)[O-])ccc2nc1N1CCNCC1 | 7.7 |  |  |  |  |  |
| N#Cc1nc2ccccc2nc1N1CCN(c2cccc(C(F)(F)F)c2)CC1 | 39.5 | 18.3 |  |  |  |  |
| C=CCN1CCN(c2nc3ccccc3nc2C#N)CC1 |  | 9.1 | 8 | > 1000 | 0.0631 | 0.02 |
| COc1ccccc1N1CCN(c2nc3ccccc3nc2C#N)CC1 | 10.6 |  |  |  |  |  |
| N#Cc1nc2ccccc2nc1N1CCN(c2ccc(Cl)cc2)CC1 | 11 | 7 |  |  |  |  |
